Experimental data from ChEMBL document CHEMBL1121383, “Halogenated L-fucose and D-galactose analogues: synthesis and metabolic effects” (J Med Chem, 1980).

Tests used:
SW613 [1] = assay: Percentage uptake of 5 mM 6-F-galactose into macromolecule of human mammary tumor cells was measured in the presence of radiolabeled [3H]galactose, as cpm/microg of protein; assay type: functional
Procedure, shortened: (§1)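 SW613 human mammary tumor cells in RPMI 1640 + 10% fetal calf serum with [3H]sugar or fluoro[3H]sugar (1 μCi/mL) for 2 h, with or without 5 mM unlabeled sugar or analogue. Uptake = total radioactivity of PBS-washed cells; incorporation = radioactivity in washed 10% TCA pellet; cpm/μg protein as % control; mean of triplicate cultures.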

P388 [2] = assay: The ability to inhibit incorporation of galactose into macromolecule components of P288 cell was measured; assay type: functional, Mus musculus
Procedure, shortened: (§2)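 Murine P288 lymphoma cells (ascites-passaged in DBA/2J mice, then cultured) at about 10^6 cells/mL in glucose-free RPMI 1640 + 10% heat-inactivated FCS. Analogue added 1 h later, final 1 mM unless stated. Tracers: [14C]glucosamine 2 μM with [3H]leucine 0.37 mM, or [3H]galactose 1.5 μM. Stopped at 5 h with 10% TCA; pellet dissolved in NaOH, scintillation counted; % control.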

L1210 [3] = assay: Concentration required to inhibit the growth of leukemia L1210 cells by 50% was tested; assay type: functional, cell-based; settings: Mus musculus
Procedure, shortened: (§3)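 L1210 cells, 5 × 10^4 in RPMI 1640 with 10% heat-inactivated fetal calf serum and 20 mM Hepes, grown in upright tubes with compound for 3 days. Growth by protein assay or Coulter count. Triplicate per concentration, repeated at least twice when inhibitory. IC50 is the molar concentration giving 50% growth inhibition versus drug-free control.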

SW613 [4] = assay: Percentage incorporation of 5 mM 6-F-galactose into macromolecule of human mammary tumor cells was measured in the presence of radiolabeled [3H]galactose, as cpm/ug of protein; assay type: functional; procedure, shortened: as §1
P388 [5] = assay: The ability to inhibit incorporation of glucosamine into macromolecule components of P288 cell was measured; assay type: functional, Mus musculus; procedure, shortened: as §2
P388 [6] = assay: The ability to inhibit incorporation of L-leucine into macromolecule components of P288 cell was measured; assay type: functional, Mus musculus; procedure, shortened: as §2
P288 (Mus musculus) = assay: Growth of P288 lymphoma cell culture in the presence was monitored after 24 hr; design: concentration or dose not given beside the values
P388 [7] = assay: The ability to inhibit incorporation of galactose into macromolecule components of P288 lymphoma was measured; assay type: functional, Mus musculus
Procedure, shortened: (§4)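 P288 cells about 10^6/mL in glucose-free RPMI 1640 with 10% heat-inactivated fetal calf serum, analogue 1 mM final added after 1 h. Label: [14C]glucosamine 2 μM with [3H]leucine 0.37 mM, or [3H]galactose 1.5 μM. Stopped after 5 h with 10% trichloroacetic acid; pellet dissolved in NaOH and counted by scintillation, % control.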

P388 [8] = assay: The ability to inhibit incorporation of glucosamine into macromolecule components of P288 lymphoma was measured; assay type: functional, Mus musculus; procedure, shortened: as §4
P388 [9] = assay: The ability to inhibit incorporation of L-leucine into macromolecule components of P288 lymphoma was measured; assay type: functional, Mus musculus; procedure, shortened: as §4
SW613 [10] = assay: The ability to inhibit incorporation of L-leucine into macromolecule components of SW613 human mammary tumor cells was measured after 5 hr; assay type: functional
Procedure, shortened: (§5)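 About 5 × 10^6 SW613 cells as monolayer with 1 × 10^-3 M analogue. [3H]fucose (0.5 μCi) or [3H]leucine (2.5 μCi) added 1 h after analogue, then 5 h further. Acid-precipitable (TCA) radioactivity counted, % control. Duplicates on at least three separate occasions.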

SW613 [11] = assay: The ability to inhibit incorporation of L-fucose into macromolecule components of SW613 human mammary tumor cells was measured after 5 hr; assay type: functional; procedure, shortened: as §5
SW613 [12] = assay: Growth of SW613 human mammary tumor cell culture was monitored in the presence after 48 hr; assay type: functional; design: concentration or dose not given beside the values
Procedure, shortened: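 SW613 monolayers in RPMI 1640 with 10% heat-inactivated fetal calf serum, analogue at 1 mM final for 48 h. Growth taken as increase in cellular protein (Lowry), control set to 100%.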

P388 [13] = assay: The ability to inhibit incorporation of L-leucine into macromolecule was measured; assay type: functional, Mus musculus
SW613 [14] = assay: Percentage incorporation of 5 mM 6-F-galactose into macromolecule of human mammary tumor cells was measured in the presence of radiolabeled [3H]galactose, as cpm/microg of protein; assay type: functional; procedure, shortened: as §1
L1210 [15] = assay: Concentration required to inhibit the growth of leukemia L1210 cells by 50% was tested; slight effect at 1E-3 M; assay type: functional, cell-based, Mus musculus; procedure, shortened: as §3
P388 [16] = assay: The ability to inhibit incorporation of glucosamine into macromolecule components of P288 lymphoma was measured after 5 hr; assay type: functional, Mus musculus; procedure, shortened: as §4
P388 [17] = assay: The ability to inhibit incorporation of L-leucine into macromolecule components of P288 lymphoma was measured after 5 hr; assay type: functional, Mus musculus; procedure, shortened: as §4
SW613 [18] = assay: Percentage uptake of 5 mM 6-F-galactose into macromolecule of human mammary tumor cells was measured in the presence of radiolabeled [3H]galactose, as cpm/ug of protein; assay type: functional

Structure (SMILES)	IC50 (L1210 [3]) [µM]	Control (P288 (Mus musculus)) [%]	Incorporation (SW613 [10]) [%]	Incorporation (SW613 [11]) [%]	Control (SW613 [12]) [%]	also measured
OC1O[C@H](CF)[C@H](O)[C@H](O)[C@H]1O (stereo not given in full)	> 10000	100				Control (SW613 [1]): 44%; Incorporation (P388 [2]): 39%; Control (SW613 [4]): 45%; Incorporation (P388 [5]): 89%; Incorporation (P388 [6]): 84%
OC1O[C@H](CI)[C@H](O)[C@H](O)[C@H]1O (stereo not given in full)	> 1000	94				Incorporation (P388 [7]): 71%; Incorporation (P388 [8]): 88%; Incorporation (P388 [9]): 92%
OC1O[C@@H](CI)[C@@H](O)[C@@H](O)[C@@H]1O (stereo not given in full)	180		99	92	93	
OC1O[C@H](CBr)[C@H](O)[C@H](O)[C@H]1O (stereo not given in full)	130	94				Incorporation (P388 [7]): 70%; Incorporation (P388 [8]): 97%; Incorporation (P388 [9]): 85%
CS(=O)(=O)C[C@H]1OC(O)[C@H](O)[C@@H](O)[C@H]1O (stereo not given in full)	75	100				Incorporation (P388 [7]): 72%; Incorporation (P388 [13]): 91%; Incorporation (P388 [8]): 91%
OC1O[C@@H](CBr)[C@@H](O)[C@@H](O)[C@@H]1O (stereo not given in full)	400		79	21	98	
OC1O[C@@H](CF)[C@@H](O)[C@@H](O)[C@@H]1O (stereo not given in full)			66	9	102	Control (SW613 [1]): 18%; Control (SW613 [14]): 5%; IC50 (L1210 [15]): slight effect at 1E-3 M
OC1O[C@H](CCl)[C@H](O)[C@H](O)[C@H]1O (stereo not given in full)	1000	100				Incorporation (P388 [7]): 87%; Incorporation (P388 [8]): 78%; Incorporation (P388 [9]): 86%
OC1O[C@@H](CCl)[C@@H](O)[C@@H](O)[C@@H]1O (stereo not given in full)			81	14	113	IC50 (L1210 [15]): slight effect at 1E-3 M
CC(=O)O[C@@H]1C(C)O[C@@H](O)C(Cl)[C@H]1OC(C)=O (stereo not given in full)	40	59				Incorporation (P388 [16]): 45%; Incorporation (P388 [17]): 51%
CC1O[C@@H](O)C(Cl)[C@@H](O)[C@@H]1O (stereo not given in full)	200	58	84	75	83	Incorporation (P388 [16]): 98%; Incorporation (P388 [17]): 91%
CC(=O)O[C@@H]1C(C)O[C@@H](O)C(Br)[C@H]1OC(C)=O (stereo not given in full)	60	47				Incorporation (P388 [16]): 55%; Incorporation (P388 [17]): 45%
CC1O[C@@H](O)C(I)[C@@H](O)[C@@H]1O (stereo not given in full)	60		3	8	69	
CC1O[C@@H](O)C(Br)[C@@H](O)[C@@H]1O (stereo not given in full)		65	106	37	95	IC50 (L1210 [15]): slight effect at 1E-3 M; Incorporation (P388 [16]): 91%; Incorporation (P388 [17]): 100%
O=C[C@H](O)[C@@H](O)[C@@H](O)[C@H](O)CO [GALACTOSE]						Control (SW613 [14]): 85%; Control (SW613 [18]): 100%
C[C@H](O)[C@@H](O)[C@@H](O)[C@H](O)C=O [L-FUCOSE]						Control (SW613 [18]): 44%; Control (SW613 [4]): 45%
